From ChEMBL document CHEMBL2150922, “A sulfoximine-based inhibitor of human asparagine synthetase kills L-asparaginase-resistant leukemia cells” (Bioorg Med Chem, 2012)
Calls of active or inactive are those of the source. The calls are words filed in the database; no cut-off is given here.

What was measured:
[1] = molecular target: T1, Asparagine synthetase [glutamine-hydrolyzing] (Homo sapiens, UniProt P08243); experiment: Inhibition of human recombinant ASNS expressed in Sf9 cells assessed as initial inhibition constant for glutamine dependent production of inorganic pyrophosphate by spectrophotometry analysis
T1 sequence (P08243 whole entry): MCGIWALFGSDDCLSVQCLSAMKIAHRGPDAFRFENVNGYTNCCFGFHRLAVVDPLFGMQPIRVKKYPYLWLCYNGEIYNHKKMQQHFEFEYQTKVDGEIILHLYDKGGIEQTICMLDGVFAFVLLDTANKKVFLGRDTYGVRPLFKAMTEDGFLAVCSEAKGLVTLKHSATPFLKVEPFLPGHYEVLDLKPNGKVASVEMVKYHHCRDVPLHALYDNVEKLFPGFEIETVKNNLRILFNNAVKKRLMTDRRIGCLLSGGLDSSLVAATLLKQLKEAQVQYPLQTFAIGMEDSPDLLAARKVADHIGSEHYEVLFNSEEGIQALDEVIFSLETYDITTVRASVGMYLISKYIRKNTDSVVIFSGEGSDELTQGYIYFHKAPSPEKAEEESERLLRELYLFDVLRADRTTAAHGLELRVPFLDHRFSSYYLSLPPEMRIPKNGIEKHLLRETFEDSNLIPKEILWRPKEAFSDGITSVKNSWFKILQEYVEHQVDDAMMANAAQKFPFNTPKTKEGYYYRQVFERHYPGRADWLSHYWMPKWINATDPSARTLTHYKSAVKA

[2] = molecular target: T1, Asparagine synthetase [glutamine-hydrolyzing]; experiment: Inhibition of human recombinant ASNS expressed in Sf9 cells assessed as assessed as initial inhibition constant for ammonia dependent production of inorganic pyrophosphate by spectrophotometry analysis
Method in brief: (§1)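 PPi formation was coupled to NADH loss at 340 nm over 20 min. Progress curves at fixed inhibitor levels were fitted, and Ki was taken from k versus [I] with Ka 0.1 mM. Duplicates.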

[3] = molecular target: T1, Asparagine synthetase [glutamine-hydrolyzing]; experiment: Inhibition of human recombinant ASNS expressed in Sf9 cells assessed as overall inhibition constant for glutamine dependent production of inorganic pyrophosphate by spectrophotometry analysis
[4] = molecular target: T1, Asparagine synthetase [glutamine-hydrolyzing]; experiment: Inhibition of human recombinant ASNS expressed in Sf9 cells assessed as assessed as overall inhibition constant for ammonia dependent production of inorganic pyrophosphate by spectrophotometry analysis; method in brief: as §1
MOLT-4 [5] = experiment: Cytotoxicity against human ASNase-sensitive MOLT4 cells assessed as cell viability at 250 to 500 uM after 48 hrs by MTS assay; type: functional, cell-based
Method in brief: (§2)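 The ASNase-sensitive MOLT-4S line was kept in RPMI 1640 with 10% heat-inactivated FBS and penicillin-streptomycin at 37°C, 5% CO2. They were incubated 48 h with 10-1000 µM compound and no ASNase. Viability was measured by MTS (OD 490) relative to t=0 cell number; mean ± SD of triplicates.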

MOLT-4 [6] = experiment: Cytotoxicity against human ASNase-resistant MOLT4 cells assessed as cell viability at 250 uM after 48 hrs by MTS assay in presence of ASNase; type: functional, cell-based
Method in brief: (§3)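 MOLT-4R cells grown in RPMI 1640 with 10% heat-inactivated FBS and penicillin-streptomycin at 37°C under 5% CO2. Cells were exposed to 10-1000 µM inhibitor, with or without 1 U/mL ASNase, for 48 h. Read-out was MTS at 490 nm, as titer relative to untreated cells at t=0; mean ± SD of triplicates.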

MOLT-4 [7] = experiment: Cytotoxicity against human ASNase-resistant MOLT4 cells assessed as cell viability at >500 uM after 48 hrs by MTS assay in absence of ASNase
MOLT-4 [8] = experiment: Cytotoxicity against human ASNase-resistant MOLT4 cells assessed as cell viability at 0.06 mM after 48 hrs by MTS assay in presence of ASNase; type: functional, cell-based; method in brief: as §3
MOLT-4 [9] = experiment: Cytotoxicity against human ASNase-resistant MOLT4 cells assessed as cell viability at 0.13 mM after 48 hrs by MTS assay in absence of ASNase; type: functional, cell-based; method in brief: as §3
MOLT-4 [10] = experiment: Cytotoxicity against human ASNase-resistant MOLT4 cells assessed as cell viability after 48 hrs by MTS assay in absence of ASNase relative to sulfoximine 1
MOLT-4 [11] = experiment: Cytotoxicity against human ASNase-resistant MOLT4 cells assessed as cell viability at 130 uM after 48 hrs by MTS assay in presence of ASNase; type: functional, cell-based; method in brief: as §3
MOLT-4 [12] = experiment: Cytotoxicity against human ASNase-sensitive MOLT4 cells assessed as cell viability at 130 uM after 48 hrs by MTS assay; type: functional, cell-based; method in brief: as §2
MOLT-4 [13] = experiment: Cytotoxicity against human ASNase-resistant MOLT4 cells assessed as cell viability at 0.06 mM after 48 hrs by MTS assay in absence of ASNase; type: functional, cell-based; method in brief: as §3
MOLT-4 [14] = experiment: Cytotoxicity against human ASNase-resistant MOLT4 cells assessed as cell viability after 48 hrs by MTS assay in absence of ASNase; type: functional, cell-based; method in brief: as §3

| Structure (SMILES) | Ki [1] | Ki [2] | Ki [3] | Ki [4] | Activity (MOLT-4 [5]) | Activity (MOLT-4 [6]) | Activity (MOLT-4 [7]) | Activity (MOLT-4 [8]) | Activity (MOLT-4 [9]) | fold change (FC) (MOLT-4 [10]) | Activity (MOLT-4 [11]) | Activity (MOLT-4 [12]) | Activity (MOLT-4 [13]) | Activity (MOLT-4 [14]) |
| --- | --- | --- | --- | --- | --- | --- | --- | --- | --- | --- | --- | --- | --- | --- |
| C[S+]([O-])(CCC(=O)O)=NP(=O)(O)OC[C@H]1O[C@@H](n2cnc3c(N)ncnc32)[C@H](O)[C@@H]1O (mixture of isomers) | 4500 nM | 3040 nM | 840 nM | 310 nM | – | – | – | – | – | – | – | – | – | – |
| C[S+]([O-])(C[C@H](N)C(=O)O)=NP(=O)(O)OC[C@H]1O[C@@H](n2cnc3c(N)ncnc32)[C@H](O)[C@@H]1O (mixture of isomers) | 1000 nM | 280 nM | 24 nM | 2.5 nM | – | – | – | – | – | – | – | – | – | – |
| C[S+]([O-])(CCN)=NP(=O)(O)OC[C@H]1O[C@@H](n2cnc3c(N)ncnc32)[C@H](O)[C@@H]1O (mixture of isomers) | 490 nM | 450 nM | 8 nM | 33 nM | Active | Active | Active | inactive | Active | 7 | Active | Active | inactive | Dose-dependent effect |
